Reference: paper PMC2677188 (ACS chemical biology, 2009)
Several values for one entry are separate records, joined by “and”; a condition that tells them apart may be missing. Equal values may be shown once. Read-outs that look alike come from different tables or passages of the source.

Assays:
rTAAR1(A5.42I) = rTAAR1(A5.42I) (Rattus norvegicus, UniProt Q923Y9, A193I); assay: cAMP agonist activity assay, rTAAR1; format: cell-based; conditions: for decrease in potency versus wild type: rTAAR1(A5.42I)
Chain of rTAAR1(A5.42I) (Q923Y9 whole entry A193I): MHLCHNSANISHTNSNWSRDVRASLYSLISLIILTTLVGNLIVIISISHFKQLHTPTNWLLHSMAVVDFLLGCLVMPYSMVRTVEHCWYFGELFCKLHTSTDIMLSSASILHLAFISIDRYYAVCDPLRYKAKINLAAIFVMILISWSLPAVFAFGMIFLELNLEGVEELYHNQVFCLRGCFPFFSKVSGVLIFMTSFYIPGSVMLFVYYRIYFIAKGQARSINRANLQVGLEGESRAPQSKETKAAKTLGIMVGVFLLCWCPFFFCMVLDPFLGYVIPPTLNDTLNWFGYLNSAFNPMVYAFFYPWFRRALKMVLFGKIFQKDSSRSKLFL
Procedure, shortened: (§1)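 Site-directed TAAR1 mutants were stably expressed in HEK293 cells (transfected, selected with G418). cAMP was measured with a HitHunter cAMP XS kit over concentration-response curves. Responses were expressed relative to the reference agonist at 10 μM (set as 100%). EC50 and Emax were obtained by curve fitting, averaged over N independent triplicate experiments, with SEM.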

[1] = molecular target: T1, mTAAR1 (wild type mouse TAAR1) (Mus musculus, UniProt Q923Y8); conditions: wild type receptors; cited from earlier work
T1 sequence (Q923Y8 whole entry): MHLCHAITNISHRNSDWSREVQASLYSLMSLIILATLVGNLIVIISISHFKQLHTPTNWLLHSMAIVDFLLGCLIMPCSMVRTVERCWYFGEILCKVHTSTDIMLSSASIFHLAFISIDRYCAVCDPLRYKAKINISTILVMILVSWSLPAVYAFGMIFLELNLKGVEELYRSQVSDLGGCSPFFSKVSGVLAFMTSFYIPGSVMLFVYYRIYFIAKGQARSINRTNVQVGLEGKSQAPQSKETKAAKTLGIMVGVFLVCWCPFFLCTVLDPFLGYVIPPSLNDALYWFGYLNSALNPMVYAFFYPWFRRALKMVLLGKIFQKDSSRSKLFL

rTAAR1(M6.55T/N7.39Y) = rTAAR1(M6.55T/N7.39Y) (Rattus norvegicus, UniProt Q923Y9, M268T/N287Y); assay: cAMP agonist activity assay, rTAAR1; format: cell-based
Chain of rTAAR1(M6.55T/N7.39Y) (Q923Y9 whole entry M268T/N287Y): as the sequence (Q923Y9 whole entry A193I) above, with I193A, M268T, N287Y counted along it

[2] = molecular target: T1, mTAAR1 (wild type mouse TAAR1); assay: In vitro cAMP agonist activity assay, wild type mTAAR1; format: cell-based
mTAAR1(T6.55M) = mTAAR1(T6.55M) (Mus musculus, UniProt Q923Y8, T268M); assay: cAMP agonist activity assay, mTAAR1; format: cell-based
Chain of mTAAR1(T6.55M) (Q923Y8 whole entry T268M): as the sequence (Q923Y8 whole entry) above, with T268M counted along it

rTAAR1(A5.42T) = rTAAR1(A5.42T) (Rattus norvegicus, UniProt Q923Y9, A193T); assay: cAMP agonist activity assay, rTAAR1; format: cell-based
Chain of rTAAR1(A5.42T) (Q923Y9 whole entry A193T): as the sequence (Q923Y9 whole entry A193I) above, with I193T counted along it
Procedure, shortened: as §1

rTAAR1(N7.39Y) = rTAAR1(N7.39Y) (Rattus norvegicus, UniProt Q923Y9, N287Y); assay: cAMP agonist activity assay, rTAAR1; format: cell-based
Chain of rTAAR1(N7.39Y) (Q923Y9 whole entry N287Y): as the sequence (Q923Y9 whole entry A193I) above, with I193A, N287Y counted along it

rTAAR1(A5.42L) = rTAAR1(A5.42L) (Rattus norvegicus, UniProt Q923Y9, A193L); assay: cAMP agonist activity assay, rTAAR1; format: cell-based; conditions: for decrease in potency versus wild type: rTAAR1(A5.42L)
Chain of rTAAR1(A5.42L) (Q923Y9 whole entry A193L): as the sequence (Q923Y9 whole entry A193I) above, with I193L counted along it
Procedure, shortened: as §1

mTAAR1(T6.55M/Y7.39N) = mTAAR1(T6.55M/Y7.39N) (Mus musculus, UniProt Q923Y8, T268M/Y287N); assay: cAMP agonist activity assay, mTAAR1; format: cell-based
Chain of mTAAR1(T6.55M/Y7.39N) (Q923Y8 whole entry T268M/Y287N): as the sequence (Q923Y8 whole entry) above, with T268M, Y287N counted along it

mTAAR1(Y4.56F) = mTAAR1(Y4.56F) (Mus musculus, UniProt Q923Y8, Y153F); assay: cAMP agonist activity assay, mTAAR1; format: cell-based; conditions: for increase in potency versus wild type: mTAAR1(Y4.56F)
Chain of mTAAR1(Y4.56F) (Q923Y8 whole entry Y153F): as the sequence (Q923Y8 whole entry) above, with Y153F counted along it
Procedure, shortened: as §1

[3] = molecular target: rTAAR1 (wild type rat TAAR1) (Rattus norvegicus, UniProt Q923Y9); assay: In vitro cAMP agonist activity assay; format: cell-based
Chain of rTAAR1 (wild type rat TAAR1) (Q923Y9 whole entry): as the sequence (Q923Y9 whole entry A193I) above, with I193A counted along it

mTAAR1(Y7.39N) = mTAAR1(Y7.39N) (Mus musculus, UniProt Q923Y8, Y287N); assay: cAMP agonist activity assay, mTAAR1; format: cell-based
Chain of mTAAR1(Y7.39N) (Q923Y8 whole entry Y287N): as the sequence (Q923Y8 whole entry) above, with Y287N counted along it

rTAAR1(M6.55T) = rTAAR1(M6.55T) (Rattus norvegicus, UniProt Q923Y9, M268T); assay: cAMP agonist activity assay, rTAAR1; format: cell-based
Chain of rTAAR1(M6.55T) (Q923Y9 whole entry M268T): as the sequence (Q923Y9 whole entry A193I) above, with I193A, M268T counted along it

rTAAR1(F4.56Y) = rTAAR1(F4.56Y) (Rattus norvegicus, UniProt Q923Y9, F153Y); assay: cAMP agonist activity assay, rTAAR1; format: cell-based
Chain of rTAAR1(F4.56Y) (Q923Y9 whole entry F153Y): as the sequence (Q923Y9 whole entry A193I) above, with F153Y, I193A counted along it
Procedure, shortened: as §1

With `NCCc1ccc(Oc2ccc(O)cc2)c(I)c1` [Compound 1, 3-Iodothyronamine] the “decrease in potency versus wild type” value (rTAAR1(A5.42I)) was 3 fold, the “Emax ± SEM” value (rTAAR1(A5.42I); rTAAR1 A5.42I (Table 3a), relative to 1) was 100 ± 0% and the EC50 (rTAAR1(A5.42I); read-out: EC50 ± SEM, rTAAR1 A5.42I (Table 3a)) was 108 ± 14 nM. The “fold less potent for mTAAR1 compared to rTAAR1” value [1] was 7 to 10 fold, the EC50 (rTAAR1(M6.55T/N7.39Y); read-out: EC50 ± SEM) was 90 nM and the “Emax ± SEM” value (rTAAR1(M6.55T/N7.39Y); relative to 1) was 100%. For the same compound, the EC50 ([2]; read-out: EC50 ± SEM, wild type mTAAR1, HEK293 cells, cAMP) was 314 ± 43 nM, the “improvement of potency at mTAAR1 on eliminating the β-phenyl ring of 2, 5 and 7” value ([2]; wild type mTAAR1) was 24- to 32 fold and the “Emax ± SEM” value ([2]; wild type mTAAR1, Emax = 100 % is the activity of 1 at 10 mM (so in the source)) was 100 ± 0%. The EC50 (mTAAR1(T6.55M); read-out: EC50 ± SEM) was 1420 ± 592 nM, the “Emax ± SEM” value (mTAAR1(T6.55M); relative to 1) was 100 ± 0% and the “fold less potent versus wild type” value (rTAAR1(A5.42T); rTAAR1(A5.42T)) was 3 fold. The “Emax ± SEM” value (rTAAR1(A5.42T); rTAAR1 A5.42T, relative to 1) was 100 ± 0%, the EC50 (rTAAR1(A5.42T); read-out: EC50 ± SEM, rTAAR1 A5.42T) was 88 ± 13 nM and the EC50 (rTAAR1(N7.39Y); read-out: EC50 ± SEM) was 135 nM. For the same compound, the “Emax ± SEM” value (rTAAR1(N7.39Y); relative to 1) was 100%, the “decrease in potency versus wild type” value (rTAAR1(A5.42L)) was 2 fold and the “Emax ± SEM” value (rTAAR1(A5.42L); rTAAR1 A5.42L (Table 3a), relative to 1) was 100 ± 0%. For the same compound, the EC50 (rTAAR1(A5.42L); read-out: EC50 ± SEM, rTAAR1 A5.42L (Table 3a)) was 58 ± 16 nM, the EC50 (mTAAR1(T6.55M/Y7.39N); read-out: EC50 ± SEM) was 208 ± 60 nM and the “Emax ± SEM” value (mTAAR1(T6.55M/Y7.39N); relative to 1) was 100 ± 0%. For the same compound, the “increase in potency versus wild type” value (mTAAR1(Y4.56F)) was 5 fold, the EC50 ([3]; read-out: EC50 ± SEM, wild type rTAAR1, HEK293 cells, cAMP) was 33 ± 3 nM and the “Emax ± SEM” value ([3]; wild type rTAAR1, Emax = 100 % is the activity of 1 at 10 mM (so in the source)) was 100± 0%. The “rTAAR1 selectivity: fold more potent for rTAAR1 compared to mTAAR1” value ([3]; wild type receptors) was ~ 10 fold and 7–10 fold, the EC50 (mTAAR1(Y7.39N); read-out: EC50 ± SEM) was 251 ± 43 nM and the “Emax ± SEM” value (mTAAR1(Y7.39N); relative to 1) was 100 ± 0%. For the same compound, the EC50 (rTAAR1(M6.55T); read-out: EC50 ± SEM) was 129 ± 43 nM and the “Emax ± SEM” value (rTAAR1(M6.55T); relative to 1) was 100 ±0%.

For `NCCc1ccc(O)cc1` [Tyramine, tyramine], the EC50 (rTAAR1(A5.42I)) was greater than 10000 nM, the “decrease in potency versus wild type” value (rTAAR1(A5.42I)) was 154 fold and the Emax (rTAAR1(A5.42I); read-out: Emax ± SEM) was 49 ± 7%. The “fold less potent for mTAAR1 compared to rTAAR1” value [1] was 7 to 10 fold, the EC50 [2] was 271 ± 52 nM and the Emax ([2]; read-out: Emax ± SEM) was 110 ± 2%. The EC50 (rTAAR1(A5.42T)) was greater than 10000 nM, the “fold less potent versus wild type” value (rTAAR1(A5.42T); rTAAR1(A5.42T)) was 154 fold and the “less efficacious than wild type” value (rTAAR1(A5.42T); rTAAR1(A5.42T)) was 50%. For the same compound, the Emax (rTAAR1(A5.42T); read-out: Emax ± SEM) was 69 ± 5%, the EC50 (rTAAR1(A5.42L)) was roughly 2000 nM and the “decrease in potency versus wild type” value (rTAAR1(A5.42L)) was 31 fold. For the same compound, the Emax (rTAAR1(A5.42L); read-out: Emax ± SEM) was 102 ± 18%, the EC50 (mTAAR1(Y4.56F)) was 40 ± 13 nM and the “increase in potency versus wild type” value (mTAAR1(Y4.56F)) was 7 fold. For the same compound, the Emax (mTAAR1(Y4.56F); read-out: Emax ± SEM) was 118 ± 8%, the EC50 [3] was 65 ± 1 nM and the Emax ([3]; read-out: Emax ± SEM) was 119 ± 7%. The EC50 (rTAAR1(F4.56Y)) was 54 ± 11 nM and the Emax (rTAAR1(F4.56Y); read-out: Emax ± SEM) was 108 ± 6%.
